Measured values: ChEMBL document CHEMBL2163205 (J Med Chem, 2012)
Values after ≈ are worked out from the molar mass of the structure shown.

How the values were obtained:
Cathepsin S = Cathepsin S (Homo sapiens, UniProt P25774); assay: Inhibition of human recombinant CatS assessed as suppression of enzyme-mediated Z-Val-Val-Arg-AMC cleavage by QFRET assay
How it was run: (§1)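 Recombinant human Cat S at 0.5 nM final was preincubated with compound for 30 min at room temperature. Z-Val-Val-Arg-AMC (100 μM final) was added in potassium phosphate buffer, pH 6.4, incubated 1 h, then stopped with acetic acid. AMC fluorescence read at ex 360/em 425 nm; IC50 by nonlinear regression.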

[1] = Lipophilicity, log D of the compound at pH 7.4; conditions: buffer
[2] = Intrinsic clearance in human liver microsomes assessed as metabolic turnover
Procathepsin L = Procathepsin L (Homo sapiens, UniProt P07711); assay: Inhibition of human recombinant CatL assessed as suppression of enzyme-mediated Z-Phe-Arg-AMC cleavage by QFRET assay
Sequence of Procathepsin L (P07711 whole entry): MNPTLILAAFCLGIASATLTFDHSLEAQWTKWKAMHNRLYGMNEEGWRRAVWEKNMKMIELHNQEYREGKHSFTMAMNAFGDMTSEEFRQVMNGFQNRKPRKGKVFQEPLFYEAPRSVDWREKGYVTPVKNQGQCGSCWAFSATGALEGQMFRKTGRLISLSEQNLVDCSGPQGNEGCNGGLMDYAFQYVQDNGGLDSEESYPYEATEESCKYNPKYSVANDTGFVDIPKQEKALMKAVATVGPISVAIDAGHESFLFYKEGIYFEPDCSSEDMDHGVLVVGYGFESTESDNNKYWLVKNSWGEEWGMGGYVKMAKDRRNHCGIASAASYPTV
How it was run: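 Recombinant human Cat L at 0.1 nM final was preincubated with compound for 30 min, then Z-Phe-Arg-AMC (10 μM final) was added. QFRET cleavage was run 1 h at room temperature and stopped with acetic acid. Fluorescence read at ex 360/em 425 nm; IC50 by variable-slope nonlinear regression.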

Cathepsin K = target: T1, Cathepsin K (Homo sapiens, UniProt P43235); assay: Inhibition of human recombinant CatK assessed as suppression of enzyme-mediated Z-Phe-Arg-AMC cleavage incubated for 1 hrs by QFRET assay
T1 sequence (P43235 whole entry): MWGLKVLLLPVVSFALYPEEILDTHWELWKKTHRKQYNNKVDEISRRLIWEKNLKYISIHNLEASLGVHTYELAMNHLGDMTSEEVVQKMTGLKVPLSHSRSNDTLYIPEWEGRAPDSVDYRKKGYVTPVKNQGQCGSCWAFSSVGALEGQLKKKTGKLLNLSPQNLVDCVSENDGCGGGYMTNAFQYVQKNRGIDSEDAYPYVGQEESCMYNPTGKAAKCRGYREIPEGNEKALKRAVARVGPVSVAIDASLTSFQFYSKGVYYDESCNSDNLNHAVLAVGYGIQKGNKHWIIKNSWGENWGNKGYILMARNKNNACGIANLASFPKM

[3] = Intrinsic clearance in rat liver microsomes assessed as metabolic turnover
Cathepsin B = Cathepsin B (Homo sapiens, UniProt P07858); assay: Inhibition of human recombinant CatB assessed as suppression of enzyme-mediated Z-Arg-Arg-AMC cleavage by QFRET assay
How it was run: as §1, with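 “B” for “S”, “Z-Arg-Arg-AMC” for “Z-Val-Val-Arg-AMC”, “Fluorescence” for “AMC fluorescence”, “nm with background correction;” for “nm;”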

[4] = Aqueous solubility of the compound at pH 7.4; conditions: buffer

Sequence of Cathepsin S (P25774 whole entry): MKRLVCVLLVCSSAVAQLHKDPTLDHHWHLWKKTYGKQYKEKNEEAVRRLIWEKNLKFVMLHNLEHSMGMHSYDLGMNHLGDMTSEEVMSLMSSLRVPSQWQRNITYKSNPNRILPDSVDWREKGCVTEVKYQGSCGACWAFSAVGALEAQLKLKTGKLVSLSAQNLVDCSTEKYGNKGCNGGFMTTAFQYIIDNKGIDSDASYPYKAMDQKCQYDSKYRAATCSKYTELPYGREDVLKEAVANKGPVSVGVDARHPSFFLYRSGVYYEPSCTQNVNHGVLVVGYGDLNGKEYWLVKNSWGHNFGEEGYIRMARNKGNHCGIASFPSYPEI

IC50 (Cathepsin S) | logD [1] | microsomal CLint [2] | IC50 (Procathepsin L) | IC50 (Cathepsin K) | microsomal CLint [3] | IC50 (Cathepsin B) | solubility [4] | IC50 (Procathepsin L; read-out: IC50) | SMILES
 |  | 18 µL/min/mg |  | < 1 nM | > 250 µL/min/mg | 1420 nM |  | > 40 µM | N#CCNC(=O)[C@@H]1CCCC[C@H]1C(=O)N1CCc2[nH]c3ccc(F)cc3c2C1
> 4 µM | 3.7 | 87 µL/min/mg | Not Active |  | > 350 µL/min/mg | > 2900 nM | 130 µM (≈ 55.2 µg/mL) |  | N#CC1(NC(=O)[C@@H]2CCCC[C@H]2C(=O)N2CCc3[nH]c4ccc(Cl)cc4c3C2)CC1
> 4 µM | 4.1 |  | Not Active | 50 nM |  | > 2900 nM | 84 µM (≈ 36.3 µg/mL) |  | CC(C)c1ccc2[nH]c3c(c2c1)CN(C(=O)[C@@H]1CCCC[C@H]1C(=O)NC1(C#N)CC1)CC3
> 100 µM | 3.1 | 12 µL/min/mg |  | 16.2 nM | > 250 µL/min/mg | 44900 nM | 460 µM (≈ 182 µg/mL) | > 100 µM | C[C@H](C#N)NC(=O)[C@@H]1CCCC[C@H]1C(=O)N1CCc2[nH]c3ccc(F)cc3c2C1
> 4 µM | 1.5 | < 2 µL/min/mg | Not Active | 34 nM | 7.2 µL/min/mg | > 2900 nM | 902 µM (≈ 423 µg/mL) |  | CS(=O)(=O)c1ccc2c3c([nH]c2c1)CCN(C(=O)[C@@H]1CCCC[C@H]1C(=O)NC1(C#N)CC1)C3
> 4 µM | 3 | 55 µL/min/mg | Not Active | < 1 nM | 311 µL/min/mg | > 2900 nM | 470 µM (≈ 192 µg/mL) |  | N#CC1(NC(=O)[C@@H]2CCCC[C@H]2C(=O)N2CCc3[nH]c4c(F)cccc4c3C2)CC1
> 100 µM | > 4.1 | 99 µL/min/mg |  | 785 nM | 195 µL/min/mg | 31200 nM | 74 µM (≈ 32.5 µg/mL) | > 100 µM | CC(C)(C)[C@@H](C#N)NC(=O)[C@@H]1CCCC[C@H]1C(=O)N1CCc2[nH]c3ccc(F)cc3c2C1
> 4 µM | 4.2 | 33 µL/min/mg | Not Active |  | 82 µL/min/mg | > 2900 nM | 74 µM (≈ 33.9 µg/mL) |  | N#CC1(NC(=O)[C@@H]2CCCC[C@H]2C(=O)N2CCc3[nH]c4ccc(C(F)(F)F)cc4c3C2)CC1
> 4 µM | 3.2 | 57 µL/min/mg | Not Active | 10 nM | 322 µL/min/mg | > 2900 nM | 128 µM (≈ 52.3 µg/mL) |  | N#CC1(NC(=O)[C@@H]2CCCC[C@H]2C(=O)N2CCc3[nH]c4cccc(F)c4c3C2)CC1
> 70 µM | 3.5 |  |  | 17.3 nM |  | 73500 nM |  | > 40 µM | C[C@@H](C#N)NC(=O)[C@@H]1CCCC[C@H]1C(=O)N1CCc2[nH]c3ccc(F)cc3c2C1

Further lines, the compound ahead of its results:

SMILES | IC50 (Cathepsin S) | logD [1] | microsomal CLint [2] | IC50 (Procathepsin L) | IC50 (Cathepsin K) | microsomal CLint [3] | IC50 (Cathepsin B) | solubility [4] | IC50 (Procathepsin L; read-out: IC50)
Cc1cccc2c3c([nH]c12)CCN(C(=O)[C@@H]1CCCC[C@H]1C(=O)NC1(C#N)CC1)C3 | > 4 µM | 3 | 25 µL/min/mg | Not Active | 3 nM | 179 µL/min/mg | > 2900 nM | 510 µM (≈ 206 µg/mL) | 
N#CC1(NC(=O)[C@@H]2CCCC[C@H]2C(=O)N2CCc3[nH]c4c(Br)cccc4c3C2)CC1 |  |  | 43 µL/min/mg | Not Active | 4 nM | 164 µL/min/mg | > 2900 nM |  | 
N#CCNC(=O)[C@@H]1CCCC[C@H]1C(=O)N1CCCCC1 | 2.11 µM | 0.9 | < 2 µL/min/mg |  | 73 nM | 12 µL/min/mg | 8750 nM | > 4900 µM | > 100 µM
N#CC(NC(=O)[C@@H]1CCCC[C@H]1C(=O)N1CCN(c2ccc(F)cc2)CC1)c1ccccc1 (stereo partly drawn) | 0.258 µM |  |  |  | 3 nM |  |  |  | 
N#Cc1cccc2c3c([nH]c12)CCN(C(=O)[C@@H]1CCCC[C@H]1C(=O)NC1(C#N)CC1)C3 | > 4 µM | 2.5 | 34 µL/min/mg | Not Active | 2 nM | 80 µL/min/mg | > 2900 nM | 400 µM (≈ 166 µg/mL) | 
CSc1cccc2c3c([nH]c12)CCN(C(=O)[C@@H]1CCCC[C@H]1C(=O)NC1(C#N)CC1)C3 | > 4 µM |  | 79 µL/min/mg | Not Active | 4 nM | 303 µL/min/mg | > 2900 nM |  | 
N#CCNC(=O)[C@@H]1CCCC[C@H]1C(=O)N1CCN(c2ccccc2)CC1 | 1.03 µM | 1.8 | 7.7 µL/min/mg |  | 7 nM | 115 µL/min/mg | 455 nM | 640 µM (≈ 227 µg/mL) | > 100 µM
N#CCNC(=O)[C@@H]1CCCC[C@H]1C(=O)N1CC=CCC1 |  |  | 4.5 µL/min/mg |  | 18 nM | 41 µL/min/mg |  |  | > 100 µM
Cn1c2c(c3c(F)c(F)ccc31)CN(C(=O)[C@@H]1CCCC[C@H]1C(=O)NC1(C#N)CC1)CC2 | > 4 µM | 2.8 | 170 µL/min/mg | Not Active | 3 nM | > 350 µL/min/mg | > 2900 nM | 300 µM (≈ 132 µg/mL) | 
N#CC1(NC(=O)[C@@H]2CCCC[C@H]2C(=O)N2CCc3[nH]c4c(C(F)(F)F)cccc4c3C2)CC1 | > 4 µM | 3.8 | 26 µL/min/mg | Not Active | 5 nM | 116 µL/min/mg | > 2900 nM | 150 µM (≈ 68.8 µg/mL) | 
CS(=O)(=O)c1cccc2c3c([nH]c12)CCN(C(=O)[C@@H]1CCCC[C@H]1C(=O)NC1(C#N)CC1)C3 | > 4 µM | 1.7 | 4 µL/min/mg | Not Active | 17 nM | 23 µL/min/mg | > 2900 nM | 1600 µM (≈ 750 µg/mL) | 
CC(C)(F)C[C@H](N[C@@H](c1ccc(-c2ccc(S(C)(=O)=O)cc2)cc1)C(F)(F)F)C(=O)NC1(C#N)CC1 [ODANACATIB] | 0.183 µM |  |  |  | < 1 nM |  |  |  | 
CCOc1cccc2c3c([nH]c12)CCN(C(=O)[C@@H]1CCCC[C@H]1C(=O)NC1(C#N)CC1)C3 | > 4 µM | 3.1 | 13 µL/min/mg | Not Active | < 1 nM | 62 µL/min/mg | > 2900 nM | 300 µM (≈ 130 µg/mL) | 
N#CC1(NC(=O)[C@@H]2CCCC[C@H]2C(=O)N2CCc3[nH]c4c(Cl)cccc4c3C2)CC1 |  |  | 46 µL/min/mg | Not Active | 2 nM | 226 µL/min/mg | > 2900 nM |  | 
N#CC1(NC(=O)[C@@H]2CCCC[C@H]2C(=O)N2CCc3[nH]c4c(OC(F)(F)F)cccc4c3C2)CC1 | > 4 µM | 4 | 19 µL/min/mg | Not Active | 2 nM | 53 µL/min/mg | > 2900 nM | 120 µM (≈ 56.9 µg/mL) | 
COc1ccccc1C(C#N)NC(=O)[C@@H]1CCCC[C@H]1C(=O)N1CCN(Cc2ccc(F)cc2)CC1 (stereo partly drawn) | 0.076 µM |  |  |  | 1 nM |  |  |  | 
N#CCNC(=O)[C@@H]1CCCC[C@H]1C(=O)N1CCc2ccccc2C1 |  |  | 23 µL/min/mg |  | 2 nM | 145 µL/min/mg | 712 nM |  | 3.11 µM
